Assay results taken from ChEMBL document CHEMBL4364335, “Highly hydrophilic 1,3-oxazol-5-yl benzenesulfonamide inhibitors of carbonic anhydrase II for reduction of glaucoma-related intraocular pressure” (Bioorg Med Chem, 2019).
The source made the active and inactive calls. The calls are words filed in the database; no cut-off is given here.

Experiments:
Carbonic anhydrase 1 = Carbonic anhydrase 1 (Homo sapiens, UniProt P00915); assay: Inhibition of human carbonic anhydrase 1 incubated for 15 mins by phenol red staining-based stopped flow CO2 hydrase assay
Carbonic anhydrase 1, sequence (P00915 whole entry): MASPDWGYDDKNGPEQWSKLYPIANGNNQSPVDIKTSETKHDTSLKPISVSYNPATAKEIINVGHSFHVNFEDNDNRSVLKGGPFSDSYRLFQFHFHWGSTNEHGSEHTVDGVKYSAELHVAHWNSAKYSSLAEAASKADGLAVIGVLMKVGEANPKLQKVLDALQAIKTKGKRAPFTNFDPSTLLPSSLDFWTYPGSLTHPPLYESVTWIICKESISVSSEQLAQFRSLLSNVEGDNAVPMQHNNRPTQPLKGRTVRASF

Carbonic anhydrase 2 = Carbonic anhydrase 2 (Homo sapiens, UniProt P00918); assay: Inhibition of human carbonic anhydrase 2 incubated for 15 mins by phenol red staining-based stopped flow CO2 hydrase assay
Carbonic anhydrase 4 = Carbonic anhydrase 4 (Homo sapiens, UniProt P22748); assay: Inhibition of human carbonic anhydrase 4 incubated for 15 mins by phenol red staining-based stopped flow CO2 hydrase assay
Carbonic anhydrase 4, sequence (P22748 whole entry): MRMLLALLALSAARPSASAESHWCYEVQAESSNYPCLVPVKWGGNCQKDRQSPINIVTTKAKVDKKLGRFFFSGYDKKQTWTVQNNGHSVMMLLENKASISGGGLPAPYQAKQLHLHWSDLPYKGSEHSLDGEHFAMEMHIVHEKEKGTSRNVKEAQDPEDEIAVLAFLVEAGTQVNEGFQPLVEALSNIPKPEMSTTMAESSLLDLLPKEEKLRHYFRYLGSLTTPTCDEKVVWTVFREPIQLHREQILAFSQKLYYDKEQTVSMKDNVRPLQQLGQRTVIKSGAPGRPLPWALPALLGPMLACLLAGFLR

Carbonic anhydrase 12 = Carbonic anhydrase 12 (Homo sapiens, UniProt O43570); assay: Inhibition of human carbonic anhydrase 12 incubated for 15 mins by phenol red staining-based stopped flow CO2 hydrase assay
Carbonic anhydrase 12, sequence (O43570 whole entry): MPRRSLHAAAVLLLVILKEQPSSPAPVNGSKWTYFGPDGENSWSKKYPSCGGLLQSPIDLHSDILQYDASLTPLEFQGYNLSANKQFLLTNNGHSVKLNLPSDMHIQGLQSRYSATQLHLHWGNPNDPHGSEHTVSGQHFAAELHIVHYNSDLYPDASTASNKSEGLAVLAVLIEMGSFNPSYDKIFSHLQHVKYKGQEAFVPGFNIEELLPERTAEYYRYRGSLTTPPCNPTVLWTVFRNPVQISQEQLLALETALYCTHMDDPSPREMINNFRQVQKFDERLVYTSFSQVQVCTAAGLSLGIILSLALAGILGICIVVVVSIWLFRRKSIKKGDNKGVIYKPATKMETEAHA

Oryctolagus cuniculus [1] = assay: Reduction of intraocular pressure in ocular normotensive New Zealand White rabbit administered topically to the eye measured for 0.5 to 8 hrs by tonometry (reference value: 12.00 +/- 6.81%); assay type: functional; details: topical
Oryctolagus cuniculus [2] = assay: Reduction of intraocular pressure in ocular normotensive New Zealand White rabbit at 0.5 % administered topically to the eye measured for 0.5 to 8 hrs by tonometry; assay type: functional, organism-based
[3] = Toxicity in New Zealand White rabbit assessed as induction of eye lid closure at 0.5% administered topically to the eye; design: species or system Oryctolagus cuniculus; details: in vivo, topical_or_ocular
Outline: (§1)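 Single 25 µl drop given to the left eye of albino rabbits, which were held immobile for one minute afterwards. Irritation was followed by eye throughout the experiment and scored as blinking, head shaking or eyelid closure, with the duration of closure noted in seconds.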

Oryctolagus cuniculus [4] = assay: Reduction of intraocular pressure in ocular normotensive New Zealand White rabbit at 1% administered topically to the eye measured for 0.5 to 8 hrs by tonometry; assay type: functional, organism-based
[5] = Toxicity in New Zealand White rabbit assessed as induction of eye lid closure at 1% administered topically to the eye; design: species or system Oryctolagus cuniculus; details: in vivo, topical_or_ocular; outline: as §1
[6] = Toxicity in New Zealand White rabbit assessed as head shaking at 1% administered topically to the eye; design: species or system Oryctolagus cuniculus; details: in vivo, topical_or_ocular; outline: as §1
Oryctolagus cuniculus [7] = assay: Reduction of intraocular pressure in ocular normotensive New Zealand White rabbit at 2% administered topically to the eye measured for 0.5 to 8 hrs by tonometry; assay type: functional, organism-based
[8] = Toxicity in New Zealand White rabbit assessed as induction of eye lid closure at 2% administered topically to the eye; design: species or system Oryctolagus cuniculus; details: in vivo, topical_or_ocular; outline: as §1
[9] = Toxicity in New Zealand White rabbit assessed as head shaking at 2% administered topically to the eye; design: species or system Oryctolagus cuniculus; details: in vivo, topical_or_ocular; outline: as §1
[10] = Toxicity in New Zealand White rabbit assessed as head shaking at 0.5% administered topically to the eye; design: species or system Oryctolagus cuniculus; details: in vivo, topical_or_ocular; outline: as §1

Compound	Ki (Carbonic anhydrase 1)	Ki (Carbonic anhydrase 2)	Ki (Carbonic anhydrase 4)	Ki (Carbonic anhydrase 12)	Emax (Oryctolagus cuniculus [1])	Activity (Oryctolagus cuniculus [2])	Activity [3]	Activity (Oryctolagus cuniculus [4])	Activity [5]	Activity [6]	Activity (Oryctolagus cuniculus [7])	Activity [8]	Activity [9]	Activity [10]
NC1CCN(C(=O)c2ncc(-c3ccc(S(N)(=O)=O)cc3)o2)CC1	0.0619 µM	0.00054 µM	0.257 µM	0.0915 µM	22%	inactive	Toxic							
NS(=O)(=O)c1ccc(-c2cnc(C(=O)N3CCNCC3)o2)cc1	0.109 µM	0.005 µM	0.42 µM	0.0685 µM	35.6%			Active	Non-Toxic	Non-Toxic				
CCN[C@H]1C[C@H](C)S(=O)(=O)c2sc(S(N)(=O)=O)cc21 [DORZOLAMIDE]					27.8%						Active	Non-Toxic	Non-Toxic	

More lines, main results first:

Ki (Carbonic anhydrase 1)	Ki (Carbonic anhydrase 2)	Ki (Carbonic anhydrase 4)	Ki (Carbonic anhydrase 12)	Compound	Emax (Oryctolagus cuniculus [1])	Activity (Oryctolagus cuniculus [2])	Activity [3]	Activity (Oryctolagus cuniculus [4])	Activity [5]	Activity [6]	Activity (Oryctolagus cuniculus [7])	Activity [8]	Activity [9]	Activity [10]
0.101 µM			0.0901 µM	NCCNC(=O)c1ncc(-c2ccc(S(N)(=O)=O)cc2)o1	29.6%			Active	Non-Toxic	Non-Toxic				
0.0508 µM			0.0873 µM	NS(=O)(=O)c1ccc(-c2cnc(C(=O)NC3CCNCC3)o2)cc1	19.4%		Non-Toxic							Non-Toxic
